Measured values as given in ChEMBL document CHEMBL4715758, “Hit-to-Lead Optimization of a Novel Class of Potent, Broad-Spectrum Trypanosomacides” (J Med Chem, 2016).
The source made the active and inactive calls. The rule behind the calls is not given here.

Legend:
Trypanosoma cruzi [1] = assay: Antitrypanosomal activity against Trypanosoma cruzi Tulahuen strain trypomastigotes infected in rat H9c2 cells incubated for 72 hrs by DRAQ5 DNA dye based imaging analysis; type: functional, organism-based; settings: H9c2, 72 h
[2] = system: Trypanosoma brucei brucei; assay: Antitrypanosomal activity against Trypanosoma brucei brucei Lister 427 strain blood stream form assessed as parasite growth inhibition at 10 uM incubated for 48 hrs by resazurin dye based fluorescence assay relative to control; type: functional; settings: for inhibition at 10 µM: Lister 427, 48 h
How it was run: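 Alamar Blue (resazurin) growth-inhibition screen against T. b. brucei at 10 μM, the same assay used to find the original hit. Compounds reaching 50% or greater inhibition were then taken into concentration–response testing for IC50.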

[3] = Selectivity index, ratio of IC50 for cytotoxicity against rat H9c2 cells assessed as reduction in cell viability to IC50 for antitrypanosomal against Trypanosoma cruzi Tulahuen trypomastigotes infected in rat H9c2 cells; type: toxicity, cell-based; settings: read-out: Ratio IC50
[4] = system: Trypanosoma brucei brucei; assay: Antitrypanosomal activity against Trypanosoma brucei brucei Lister 427 strain blood stream forms incubated for 48 hrs by resazurin dye based fluorescence assay; type: functional, organism-based; settings: Lister 427, 48 h
[5] = Selectivity index, ratio of IC50 for cytotoxicity against human HEK293 cells assessed as reduction in cell viability to IC50 for antitrypanosomal activity against Trypanosoma brucei brucei Lister 427 blood stream form; type: toxicity, cell-based; settings: read-out: Ratio IC50
Trypanosoma cruzi [6] = assay: Antitrypanosomal activity against Trypanosoma cruzi Tulahuen strain trypomastigotes infected in rat H9c2 cells at 10 uM incubated for 72 hrs by DRAQ5 DNA dye based imaging analysis relative to control; type: functional
[7] = Intrinsic clearance in human liver microsomes assessed per mg protein measured after 60 mins in presence of NADPH generating system by LC-MS analysis; type: ADME, Microsome; settings: read-out: CLH
[8] = Metabolic stability in human liver microsomes assessed as degradation half-life measured after 60 mins in presence of NADPH generating system by LC-MS analysis; type: ADME, Microsome; settings: read-out: T50

O=C(Cc1ccc2c(c1)OCO2)NCCc1csc(-c2ccccc2)n1
IC50 (Trypanosoma cruzi [1]): 40 µM | inhibition at 10 µM [2]: < 50% | selectivity ratio [3]: > 1.2

O=C(NCCc1csc(-c2ccccc2)n1)OC1CCCC1
IC50 [4]: 0.3 µM | IC50 (Trypanosoma cruzi [1]): 0.4 µM | selectivity ratio [3]: > 125 | selectivity ratio [5]: 280

CC(C)N(C)C(=O)NCCc1csc(-c2ccccc2)n1
IC50 [4]: 0.39 µM | IC50 (Trypanosoma cruzi [1]): 1 µM | selectivity ratio [3]: > 50 | selectivity ratio [5]: 212

COc1cccc(C(=O)NCCc2csc(-c3ccccc3)n2)c1
IC50 [4]: 1.9 µM | IC50 (Trypanosoma cruzi [1]): 3.2 µM | selectivity ratio [3]: > 15 | selectivity ratio [5]: 26

Cc1ccc(C(=O)NCCc2csc(-c3ccccc3)n2)cc1
IC50 (Trypanosoma cruzi [1]): 40 µM | inhibition at 10 µM [2]: < 50% | selectivity ratio [3]: 1.2

CCN(CC)C(=O)NCCc1csc(-c2ccccc2)n1
IC50 [4]: 0.26 µM | IC50 (Trypanosoma cruzi [1]): 1 µM | selectivity ratio [3]: > 50 | selectivity ratio [5]: 320

O=C(NCCc1csc(-c2ccccc2)n1)c1ccccc1O
IC50 [4]: 2.3 µM | IC50 (Trypanosoma cruzi [1]): 7.9 µM | selectivity ratio [3]: > 3 | selectivity ratio [5]: 18

O=C(NCCc1csc(-c2ccccc2)n1)c1ccco1
IC50 (Trypanosoma cruzi [1]): 2 µM

CS(=O)(=O)c1cccc(C(=O)NCCc2csc(-c3ccccc3)n2)c1
IC50 [4]: 8.5 µM | IC50 (Trypanosoma cruzi [1]): 40 µM | selectivity ratio [3]: > 1.2 | selectivity ratio [5]: 4.9

O=C(CC1CC2CCC1C2)NCCc1csc(-c2ccccc2)n1 (racemic)
inhibition at 10 µM [2]: < 50%

N#Cc1ccc(C(=O)NCCc2csc(-c3ccccc3)n2)cc1
IC50 (Trypanosoma cruzi [1]): 0.4 µM | inhibition at 10 µM [2]: < 50% | selectivity ratio [3]: > 126

O=C(NCCc1csc(-c2ccccc2)n1)c1ccc2ccccc2c1
IC50 (Trypanosoma cruzi [1]): 16 µM | inhibition at 10 µM [2]: < 50% | selectivity ratio [3]: > 3.1

O=CNCCc1csc(-c2ccccc2)n1
inhibition at 10 µM (Trypanosoma cruzi [6]): < 50% | inhibition at 10 µM [2]: < 50%

O=C(NCCc1csc(-c2cccs2)n1)C1CCCC1
IC50 [4]: 2.4 µM | IC50 (Trypanosoma cruzi [1]): 10 µM | selectivity ratio [3]: > 5 | selectivity ratio [5]: 35

CC(C)(C)OC(=O)NCCc1csc(-c2ccccc2)n1
inhibition at 10 µM [2]: < 50%

CC(C)N(C(=O)NCCc1csc(-c2ccccc2)n1)C(C)C
IC50 [4]: 9.6 µM | IC50 (Trypanosoma cruzi [1]): 32 µM | selectivity ratio [3]: > 1.5 | selectivity ratio [5]: 10

O=C(NCCc1csc(-c2ccccn2)n1)C1CCCC1
IC50 [4]: 4 µM | selectivity ratio [5]: 21

COc1cccc(-c2nc(CCNC(=O)N3CCCCC3)cs2)c1
IC50 [4]: 0.67 µM | selectivity ratio [5]: 62

O=S(=O)(NCCc1csc(-c2ccccc2)n1)c1ccccc1
IC50 (Trypanosoma cruzi [1]): 20 µM | inhibition [2]: inactive

O=C(NCCc1csc(-c2cccnc2)n1)c1ccccc1
IC50 (Trypanosoma cruzi [1]): 40 µM

CC(C)OC(=O)NCCc1csc(-c2ccccc2)n1
IC50 [4]: 0.22 µM | IC50 (Trypanosoma cruzi [1]): 0.4 µM | selectivity ratio [3]: > 125 | selectivity ratio [5]: 385

O=C(NCCc1csc(-c2ccccc2)n1)c1cccs1
IC50 (Trypanosoma cruzi [1]): 0.4 µM

CCC(=O)NCCc1csc(-c2ccccc2)n1
inhibition at 10 µM (Trypanosoma cruzi [6]): < 50% | inhibition at 10 µM [2]: < 50%

O=C(NCCc1csc(-c2ccccc2)n1)c1ccc(Cl)cc1
inhibition at 10 µM [2]: < 50%

O=C(NCCc1csc(-c2ccccc2)n1)n1cccc1
IC50 [4]: 1.1 µM | selectivity ratio [5]: 38

N#Cc1cccc(-c2nc(CCNC(=O)N3CCCCC3)cs2)c1
IC50 [4]: 0.28 µM | selectivity ratio [5]: 149

O=C(NCCc1csc(-c2ccccc2)n1)c1cccc2ccccc12
inhibition at 10 µM [2]: < 50%

O=C(NCCc1csc(-c2ccc(Cl)cc2)n1)N1CCCCC1
IC50 [4]: 1.5 µM | selectivity ratio [5]: 55

O=C(NCCc1csc(-c2ccccc2)n1)c1cc(Br)co1
IC50 [4]: 2.5 µM | IC50 (Trypanosoma cruzi [1]): 5 µM | selectivity ratio [3]: > 10 | selectivity ratio [5]: 12

O=C(NCCc1csc(-c2ccccc2)n1)N1CCCCCC1
IC50 (Trypanosoma cruzi [1]): 0.12 µM

O=C(NCCc1csc(-c2ccccc2)n1)c1cccc(C(F)(F)F)c1
IC50 [4]: 11.6 µM | inhibition at 10 µM (Trypanosoma cruzi [6]): < 50% | selectivity ratio [5]: 1.8

COc1ccccc1-c1nc(CCNC(=O)N2CCCCC2)cs1
IC50 [4]: 0.5 µM | selectivity ratio [5]: 168

O=C(NCCc1csc(-c2ccccc2)n1)c1ccon1
IC50 [4]: 0.74 µM | IC50 (Trypanosoma cruzi [1]): 2.5 µM | selectivity ratio [3]: > 19 | selectivity ratio [5]: 113

Cc1ccccc1C(=O)NCCc1csc(-c2ccccc2)n1
IC50 [4]: 3.3 µM | IC50 (Trypanosoma cruzi [1]): 3.2 µM | selectivity ratio [3]: > 15 | selectivity ratio [5]: 2.5

O=C(NCCc1csc(-c2ccccc2)n1)c1ccncc1
IC50 (Trypanosoma cruzi [1]): 40 µM

O=C(NCCc1csc(-c2ccncc2)n1)C1CCCC1
IC50 [4]: 9.1 µM | IC50 (Trypanosoma cruzi [1]): 32 µM | selectivity ratio [3]: > 1.5 | selectivity ratio [5]: 9

O=C(NCCc1csc(-c2ccccc2)n1)c1ccoc1
IC50 [4]: 0.35 µM | selectivity ratio [5]: 240

N#Cc1ccc(-c2nc(CCNC(=O)N3CCCCC3)cs2)cc1
IC50 [4]: 0.33 µM | selectivity ratio [5]: 125

O=C(NCCc1csc(-c2ccccc2)n1)N1CCOCC1
IC50 (Trypanosoma cruzi [1]): 3.2 µM

O=C(NCCc1csc(-c2cccnc2)n1)C1CCCC1
IC50 [4]: 6.6 µM | IC50 (Trypanosoma cruzi [1]): 20 µM | selectivity ratio [3]: > 2.5 | selectivity ratio [5]: 13

O=C(NCCc1csc(-c2ccccc2)n1)c1cccc(O)c1
inhibition at 10 µM [2]: < 50%

O=C(NCCc1csc(-c2ccccc2)n1)C1CCCC1
microsomal CLint [7]: 296 µL/min/mg | half-life [8]: 6 min

N#Cc1cccc(C(=O)NCCc2csc(-c3ccccc3)n2)c1
IC50 (Trypanosoma cruzi [1]): 0.79 µM

O=C(NCCc1csc(-c2ccccc2)n1)c1ccc[nH]1
IC50 (Trypanosoma cruzi [1]): 6.3 µM

C[Si](C)(C)C#Cc1cccc(C(=O)NCCc2csc(-c3ccccc3)n2)c1
IC50 [4]: 3.6 µM | IC50 (Trypanosoma cruzi [1]): 2 µM | selectivity ratio [3]: > 12 | selectivity ratio [5]: 2.9

O=C(NCCc1csc(-c2ccccn2)n1)c1ccccc1
IC50 (Trypanosoma cruzi [1]): 6.3 µM

O=C(NCCc1csc(-c2ccccc2)n1)C1CCOCC1
IC50 [4]: 5 µM | selectivity ratio [5]: 17

CC(C)NC(=O)NCCc1csc(-c2ccccc2)n1
IC50 [4]: 0.9 µM | IC50 (Trypanosoma cruzi [1]): 1.6 µM | selectivity ratio [3]: > 31 | selectivity ratio [5]: 93

C#Cc1cccc(C(=O)NCCc2csc(-c3ccccc3)n2)c1
IC50 [4]: 0.76 µM | selectivity ratio [5]: 27

COc1ccc(C(=O)NCCc2csc(-c3ccccc3)n2)cc1
inhibition at 10 µM [2]: < 50%

O=C(NCCc1csc(-c2ccccc2)n1)C1CC2C=CC1O2 (racemic)
IC50 [4]: 5.5 µM | selectivity ratio [5]: 15

O=C(NCCc1csc(-c2ccccc2)n1)c1cscn1
IC50 [4]: 1.2 µM | selectivity ratio [5]: 68

O=C(NCCc1csc(-c2ccccc2)n1)c1cnco1
inhibition at 10 µM (Trypanosoma cruzi [6]): < 50% | inhibition at 10 µM [2]: < 50%

COc1ccccc1C(=O)NCCc1csc(-c2ccccc2)n1
IC50 [4]: 10.6 µM | IC50 (Trypanosoma cruzi [1]): 10 µM | selectivity ratio [3]: > 5 | selectivity ratio [5]: 2

CC(=O)NCCc1csc(-c2ccccc2)n1
inhibition at 10 µM (Trypanosoma cruzi [6]): < 50% | inhibition at 10 µM [2]: < 50%

CC(C)(C)C(=O)NCCc1csc(-c2ccccc2)n1
IC50 [4]: 1.7 µM | IC50 (Trypanosoma cruzi [1]): 6.3 µM | selectivity ratio [3]: > 7.9 | selectivity ratio [5]: 50

O=C(NCCc1csc(-c2cccc(Cl)c2)n1)N1CCCCC1
IC50 [4]: 0.16 µM | selectivity ratio [5]: 511

O=S(=O)(NCCc1csc(-c2ccccc2)n1)N1CCCC1
IC50 (Trypanosoma cruzi [1]): 32 µM | inhibition [2]: inactive

Cc1ccc(-c2nc(CCNC(=O)N3CCCCC3)cs2)cc1
IC50 [4]: 3.7 µM | selectivity ratio [5]: 22

CC(C)C(=O)NCCc1csc(-c2ccccc2)n1
IC50 [4]: 5.3 µM | IC50 (Trypanosoma cruzi [1]): 40 µM | selectivity ratio [3]: > 1.2 | selectivity ratio [5]: 16

O=C(Cc1ccccc1)NCCc1csc(-c2ccccc2)n1
inhibition at 10 µM [2]: < 50%

O=C(NCCc1csc(-c2ccccc2)n1)c1cccnc1
IC50 (Trypanosoma cruzi [1]): 2.5 µM

O=C(NCCc1csc(-c2ccccc2)n1)c1cccc(S(F)(F)(F)(F)F)c1
inhibition at 10 µM (Trypanosoma cruzi [6]): < 50% | inhibition at 10 µM [2]: < 50%

COc1ccc(-c2nc(CCNC(=O)N3CCCCC3)cs2)cc1
inhibition at 10 µM (Trypanosoma cruzi [6]): < 50% | inhibition at 10 µM [2]: > 50%

O=C(NCCc1csc(-c2ccccc2)n1)C1CCCCC1
IC50 (Trypanosoma cruzi [1]): 0.32 µM

O=C(NCCc1csc(-c2ccccc2)n1)OCC1CC1
IC50 [4]: 0.97 µM | IC50 (Trypanosoma cruzi [1]): 3.2 µM | selectivity ratio [3]: > 15 | selectivity ratio [5]: 86

Cc1ccc(C(=O)NCCc2csc(-c3ccccc3)n2)o1
IC50 [4]: 1.9 µM | selectivity ratio [5]: 22

Cc1cccc(C(=O)NCCc2csc(-c3ccccc3)n2)c1
IC50 [4]: 3.9 µM | IC50 (Trypanosoma cruzi [1]): 6.3 µM | selectivity ratio [3]: > 7.9 | selectivity ratio [5]: 21

O=C(NCCc1csc(-c2ccncc2)n1)c1ccccc1
IC50 (Trypanosoma cruzi [1]): 32 µM

N#Cc1ccccc1C(=O)NCCc1csc(-c2ccccc2)n1
inhibition at 10 µM [2]: < 50%

Cc1ccccc1-c1nc(CCNC(=O)N2CCCCC2)cs1
IC50 [4]: 0.19 µM | selectivity ratio [5]: 439

O=C(NCCc1csc(-c2ccccc2)n1)c1cnccn1
IC50 [4]: 4.1 µM | IC50 (Trypanosoma cruzi [1]): 32 µM | selectivity ratio [3]: > 1.5 | selectivity ratio [5]: 20

N#Cc1ccccc1-c1nc(CCNC(=O)N2CCCCC2)cs1
IC50 [4]: 0.56 µM | IC50 (Trypanosoma cruzi [1]): 0.79 µM | selectivity ratio [3]: > 63 | selectivity ratio [5]: 148
